Assay results gathered from unrelated publications.
Protocols differ between the studies behind these lines.
Target: G protein-coupled receptor kinase 4 (GRK4, Homo sapiens, UniProt P32298)

| SMILES | effect on | method | concentration | remaining binding |
| --- | --- | --- | --- | --- |
| O=C1CCc2cc(Nc3cc(OC4CCOCC4)c([N+](=O)[O-])cc3Cl)ccc2N1 | cell-free assay | competition with immobilised ligand | 1 µM | 100% |
| COc1ccnn2ncc(-c3ccnc(N(C)C)n3)c12 | binding |  | 1 µM | 79% |
| CN(C)C(=O)Cn1cc(-c2nc([C@@](C)(c3ccc(-c4cnc(N)nc4)cc3)C3CC3)no2)cn1 | cell-free assay | competition with immobilised ligand | 1 µM | 86% |
| C[C@@H](c1ccc(-n2cnc3c(N)ncnc32)cc1)N1CCc2nn(C)c(Cc3ccccc3)c2C1=O | binding | competition with immobilised ligand | 0.1 µM | 59% |
| COc1cnc(Nc2cccc(S(N)(=O)=O)c2)nc1N1CCN(c2ccccc2)C(=O)C1 | binding | competition with immobilised ligand | 1 µM | 100% |
| O=C(c1ccc(Nc2ncc(Cl)c(-c3ccc(Cl)s3)n2)cc1)N1CCC(N2CCCC2)CC1 | binding | competition with immobilised ligand | 1 µM | 1.1% |
| COc1ccc2c(O[C@@H]3C[C@H]4C(=O)N[C@]5(C(=O)O)CC5/C=C\CCCCC[C@H](NC(=O)OC5CCCC5)C(=O)N4C3)cc(-c3csc(NC(=O)C(C)C)n3)nc2c1C (stereo partly drawn) | cell-free assay | competition with immobilised ligand | 1 µM | 67% |
| CNC(=O)[C@@H]1CC[C@@H](n2c(-c3ccc4cnccc4c3)nc3ccc(C(=O)NCc4cccc(C(N)=O)c4)cc32)C1 | binding | competition with immobilised ligand | 1 µM | 93% |
| Nc1c(C(=O)NCc2ccc(C(=O)NCCCC3CCCCC3)cc2)cnn1-c1ccccc1 | cell-free assay | competition with immobilised ligand | 0.1 µM | 100% |
| O=C(NCCCN1CCOCC1)c1ccc(Nc2ncc(Cl)c(-c3ccc(Cl)s3)n2)cc1 | binding | competition with immobilised ligand | 1 µM | 2.7% |
| O=C(Nc1cccnn1)N1CC(C/C=C/c2cncc(Oc3ccc(C(F)(F)F)cn3)n2)C1 | cell-free assay | competition with immobilised ligand | 1 µM | 100% |
| C[C@H]1CCN(c2nccc(-c3cnn4ncccc34)n2)C1 | binding |  | 1 µM | 54% |
| O=C(c1ccc(Nc2ncc(Cl)c(-c3cc4ccccc4s3)n2)cc1)N1CCC(N2CCCC2)CC1 | binding | competition with immobilised ligand | 1 µM | 3.5% |
| CN(c1nccc(-c2cnn3ncccc23)n1)C1CC1 | binding |  | 1 µM | 72% |
| Nc1ncc2c(n1)-c1c([nH]c3ccc(C#CC4CC4)cc13)CCCC2 | binding | competition with immobilised ligand | 1 µM | 91% |
| CN(C)c1nccc(-c2cnc3ncccn23)n1 | binding |  | 1 µM | 88% |
| O=C(NCC1CCOCC1)c1n[nH]cc1NC(=O)c1c(F)cccc1F | binding | competition with immobilised ligand | 1 µM | 100% |
| N[C@H]1CCN(c2nccc(-c3cnn4ncccc34)n2)C1 | binding |  | 1 µM | 75% |
| CCCCN(CCCC)C(=O)CN1C[C@H](c2cc(OC)c3c(c2)OCO3)[C@@H](C(=O)O)[C@@H]1CC(C)(C)CCC | cell-free assay | competition with immobilised ligand | 1 µM | 100% |
| Cc1cnn2ncc(-c3ccnc(N(C)C)n3)c2c1 | binding |  | 1 µM | 55% |
| CCN1CCN(Cc2ccc(C(=O)Nc3ccc(C)c(Oc4ccc5c(c4)CC(=O)N5)c3)cc2C(F)(F)F)CC1 | binding | competition with immobilised ligand | 1 µM | 100% |
